Source: ChEMBL document CHEMBL1123658, “1-(2-pyridinyl)piperazine derivatives with antianaphylactic, antibronchospastic, and mast cell stabilizing activities” (J Med Chem, 1987)

Columns and labels:
Rattus norvegicus [1] = experiment: Rat PCA Test(50% inhibition of spot areas)in the female albino rats after (ip) administration in 10% aqueous acacia gum; value ranges from 206-307; type: functional; details: read-out: ID50 (the source's name)
Method in brief: (§1)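 Female albino rats (200–250 g) received intradermal ventral injections of rat anti-egg-albumin antiserum; donors were raised with egg albumin im plus H. pertussis ip, and serum was taken at 12 days. 24 h later, compound was given ip in 10% acacia gum (10 mL/kg), 10 rats/group. Challenge 30 min later was iv 0.3% egg albumin plus 1% Evans blue. Blued areas were measured 30 min after challenge.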

Cavia porcellus [2] = experiment: Antibronchospatic activity determined by histamine stimulated bronchospasm inhibition in guinea pigs after(i.v.) administration; type: functional, Bronchiole
Method in brief: (§2)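 Guinea pigs, Konzett–Rössler preparation. Bronchospasm was induced with histamine. Compound was given iv (1 mL/kg) 1 min before the agonist, dissolved in saline or saline with slight excess HCl or CH3SO3H (pH 3.5–4). Three doses were tested in duplicate, chosen to give 20–90% inhibition. ID75 was read graphically from log dose–response curves.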

[3] = In vivo toxic effect was determined in mouse after intraperitoneal administration with 10% aqueous acacia gum; value ranges from 3.43-5.07; type: toxicity, organism-based; details: ip
Method in brief: (§3)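 Female albino mice (20-30 g), 10 animals per dose, dosed intraperitoneally with compound in solution or suspension; compounds tested as salts unless noted. Mortality was recorded over 7 days.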

[4] = In vivo toxic effect was determined in mouse after oral administration with 10% aqueous acacia gum; value ranges from 0.99-1.61; type: toxicity, organism-based
Method in brief: (§4)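 Female albino mice, 20-30 g. Compound given orally as solution or suspension in 10% aqueous acacia gum, 10 animals per dose. Deaths recorded over 7 days.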

Rattus norvegicus [5] = experiment: Rat PCA Test(50% inhibition of spot areas)in the female albino rats after (ip) administration in 10% aqueous acacia gum; value ranges from 43-53; type: functional; details: read-out: ID50 (the source's name); method in brief: as §1
Rattus norvegicus [6] = experiment: Rat PCA Test(50% inhibition of spot areas)in the female albino rats after oral administration in 10% aqueous acacia gum; type: functional; details: read-out: ID50 (the source's name)
Method in brief: (§5)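 Female rats (200-250 g) were passively sensitized by ventral intradermal anti-egg-albumin antiserum. This was raised in rats by intramuscular 1% egg albumin plus ip H. pertussis vaccine, with serum taken at 12 days. After 24 h, groups of 10 were dosed orally with compound or vehicle (10 mL/kg). At 60 min, iv challenge used 0.3% egg albumin with 1% Evans blue. Blued areas were measured after 30 min.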

Rattus norvegicus [7] = experiment: Inhibition of mast cell degranulation was assessed in female albino rats at a dose of 47 umol/kg iv; type: functional
[8] = In vivo toxic effect was determined in mouse after intraperitoneal administration with 10% aqueous acacia gum; value ranges from 0.57-1.04; type: toxicity, organism-based; details: ip; method in brief: as §3
Rattus norvegicus [9] = experiment: Rat PCA Test(50% inhibition of spot areas)in the female albino rats after (ip) administration in 10% aqueous acacia gum; value ranges from […]; type: functional; details: read-out: ID50 (the source's name); method in brief: as §1
Rattus norvegicus [10] = experiment: Inhibition of mast cell degranulation was assessed in female albino rats at a dose of 48 umol/kg iv; type: functional
[11] = In vivo toxic effect was determined in mouse after oral administration with 10% aqueous acacia gum; value ranges from 0.69-1.33; type: toxicity, organism-based; method in brief: as §4
[12] = In vivo toxic effect was determined in mouse after intraperitoneal administration with 10% aqueous acacia gum; value ranges from 0.55-1.17; type: toxicity, organism-based; details: ip; method in brief: as §3
Rattus norvegicus [13] = experiment: Inhibition of mast cell degranulation was assessed in female albino rats at a dose of 28 umol/kg iv; type: functional
Rattus norvegicus [14] = experiment: Rat PCA Test(50% inhibition of spot areas)in the female albino rats after oral administration in 10% aqueous acacia gum; value ranges from 80-130; type: functional; details: read-out: ID50 (the source's name); method in brief: as §5
[15] = In vivo toxic effect was determined in mouse after oral administration with 10% aqueous acacia gum; value ranges from 5.08-7.62; type: toxicity, organism-based; method in brief: as §4
[16] = In vivo toxic effect was determined in mouse after intraperitoneal administration with 10% aqueous acacia gum; value ranges from 2.17-4.89; type: toxicity, organism-based; details: ip; method in brief: as §3
Rattus norvegicus [17] = experiment: Rat PCA Test(50% inhibition of spot areas)in the female albino rats after (ip) administration in 10% aqueous acacia gum; value ranges from 11-48; type: functional; details: read-out: ID50 (the source's name); method in brief: as §1
[18] = In vivo toxic effect was determined in mouse after oral administration with 10% aqueous acacia gum; value ranges from 0.92-1.78; type: toxicity, organism-based; method in brief: as §4
[19] = In vivo toxic effect was determined in mouse after intraperitoneal administration with 10% aqueous acacia gum; value ranges from 0.92-1.65; type: toxicity, organism-based; details: ip; method in brief: as §3
Rattus norvegicus [20] = experiment: Inhibition of mast cell degranulation was assessed in female albino rats at a dose of 31 umol/kg iv; type: functional
Rattus norvegicus [21] = experiment: Rat PCA Test(50% inhibition of spot areas)in the female albino rats after oral administration in 10% aqueous acacia gum; value ranges from 72-115; type: functional; details: read-out: ID50 (the source's name); method in brief: as §5
Rattus norvegicus [22] = experiment: Rat PCA Test(50% inhibition of spot areas)in the female albino rats after (ip) administration in 10% aqueous acacia gum; type: functional; details: read-out: ID50 (the source's name); method in brief: as §1
[23] = In vivo toxic effect was determined in mouse after intraperitoneal administration with 10% aqueous acacia gum; value ranges from 4.25-7.74; type: toxicity, organism-based; details: ip; method in brief: as §3
[24] = In vivo toxicity in mouse after oral administration with 10% aqueous acacia gum; type: organism-based; method in brief: as §4
Rattus norvegicus [25] = experiment: Rat PCA Test(50% inhibition of spot areas)in the female albino rats after (ip) administration in 10% aqueous acacia gum; value ranges from 115-142; type: functional; details: read-out: ID50 (the source's name); method in brief: as §1
Rattus norvegicus [26] = experiment: Inhibition of mast cell degranulation was assessed in female albino rats at a dose of 35 umol/kg iv; type: functional
Rattus norvegicus [27] = experiment: Rat PCA Test(50% inhibition of spot areas)in the female albino rats after oral administration in 10% aqueous acacia gum; Value ranges from (60-123); type: functional; details: read-out: ID50 (the source's name); method in brief: as §5
Rattus norvegicus [28] = experiment: Rat PCA Test(50% inhibition of spot areas)in the female albino rats after oral administration in 10% aqueous acacia gum;Value ranges from (2-34); type: functional; details: read-out: ID50 (the source's name); method in brief: as §5
Rattus norvegicus [29] = experiment: Inhibition of mast cell degranulation was assessed in female albino rats at a dose of 45 umol/kg iv administration; type: functional
[30] = In vivo toxic effect was determined in mouse after intraperitoneal administration with 10% aqueous acacia gum; value ranges from 0.67-1.21; type: toxicity, organism-based; details: ip; method in brief: as §3
Mus musculus = experiment: In vivo toxic effect was determined in mouse after intraperitoneal administration with 10% aqueous acacia gum; NA means poorly absorbed; type: toxicity, organism-based; details: ip; method in brief: as §3
Cavia porcellus [31] = experiment: Antibronchospatic activity was determined by inhibition of histamine stimulated bronchospasm in guinea pigs after (i.v.) administration; type: functional, Bronchiole; method in brief: as §2
Rattus norvegicus [32] = experiment: Rat PCA Test(50% inhibition of spot areas)in the female albino rats after (ip) administration in 10% aqueous acacia gum; value ranges from 41.2-87.3; type: functional; details: read-out: ID50 (the source's name); method in brief: as §1
Rattus norvegicus [33] = experiment: Inhibition of mast cell degranulation was assessed in female albino rats at a dose of 43 umol/kg iv; type: functional
Rattus norvegicus [34] = experiment: Inhibition of mast cell degranulation was assessed in female albino rats at a dose of 23 umol/kg iv; type: functional
Rattus norvegicus [35] = experiment: Rat PCA Test(50% inhibition of spot areas)in the female albino rats after oral administration in 10% aqueous acacia gum; value ranges from 8-11; type: functional; details: read-out: ID50 (the source's name); method in brief: as §5

Work on COC(=O)CCN1CCN(c2ccccn2)CC1.Cl yielded an ED50 (Rattus norvegicus [1]) of 252 µmol/kg, an ID75 (Cavia porcellus [2]) of 3.5 µM/kg and an LD50 [3] of 4020 µmol/kg.
COc1ccc(NC(=O)CCN2CCN(c3ccccn3)CC2)cc1.Cl.Cl showed an LD50 [4] of 1160 µmol/kg, an ED50 (Rattus norvegicus [5]) of 48 µmol/kg and an ED50 (Rattus norvegicus [6]) greater than 95 µmol/kg. It also gave an inhibition in vivo at 47 µmol/kg (Rattus norvegicus [7]) of 19%, an ID75 (Cavia porcellus [2]) of 0.24 µM/kg and an LD50 [8] of 710 µmol/kg.
Cl.Cl.O=C(CCN1CCN(c2ccccn2)CC1)Nc1ccc(Cl)cc1 gave an ED50 (Rattus norvegicus [9]) of 43 µmol/kg, an ED50 (Rattus norvegicus [6]) greater than 96 µmol/kg and an inhibition in vivo at 48 µmol/kg (Rattus norvegicus [10]) of 0%. It also gave an LD50 [11] of 960 µmol/kg and an LD50 [12] of 620 µmol/kg.
CC(O)c1ccc(NC(=O)CCN2CCN(c3ccccn3)CC2)cc1 (stereo unspecified) showed an inhibition in vivo at 28 µmol/kg (Rattus norvegicus [13]) of 22%, an ED50 (Rattus norvegicus [14]) of 103 µmol/kg and an LD50 [15] of 5970 µmol/kg. The ID75 (Cavia porcellus [2]) was 0.48 µM/kg and the LD50 [16] was 3250 µmol/kg.
Nc1ccc(NC(=O)CCN2CCN(c3ccccn3)CC2)cc1 showed an ED50 (Rattus norvegicus [17]) of 23 µmol/kg, an LD50 [18] of 1290 µmol/kg and an LD50 [19] of 1110 µmol/kg. The ID75 (Cavia porcellus [2]) was 0.02 µM/kg, the inhibition in vivo at 31 µmol/kg (Rattus norvegicus [20]) was 84% and the ED50 (Rattus norvegicus [21]) was 91 µmol/kg.
With O=C(O)CCN1CCN(c2ccccn2)CC1 the ED50 (Rattus norvegicus [22]) was greater than 1280 µmol/kg, the ID75 (Cavia porcellus [2]) was 5.23 µM/kg and the LD50 [23] was 5540 µmol/kg.
CCOC(=O)C(=O)Nc1ccc(NC(=O)CCN2CCN(c3ccccn3)CC2)cc1 gave an LD50 [24] greater than 7050 µmol/kg, an ED50 (Rattus norvegicus [25]) of 127 µmol/kg and an ID75 (Cavia porcellus [2]) of 0.23 µM/kg. For the same molecule, the inhibition in vivo at 35 µmol/kg (Rattus norvegicus [26]) was 7%.
Work on Cc1cccc(C)c1NC(=O)CCN1CCN(c2ccccn2)CC1 yielded an ED50 (Rattus norvegicus [27]) of 86 µmol/kg, an ED50 (Rattus norvegicus [28]) of 8 µmol/kg and an inhibition in vivo at 45 µmol/kg (Rattus norvegicus [29]) of 27%. For the same molecule, the LD50 [30] was 810 µmol/kg.
In the case of O=C([O-])c1cc(=O)c2c(OCC(O)COc3cccc4oc(C(=O)[O-])cc(=O)c34)cccc2o1.[Na+].[Na+] [CROMOLYN SODIUM], the LD50 [24] was greater than 6410 µmol/kg, the ED50 (Rattus norvegicus [6]) was greater than 640 µmol/kg and the LD50 (Mus musculus) was “Not Active”. It also gave an ID75 (Cavia porcellus [31]) greater than 21 µM/kg, an ED50 (Rattus norvegicus [32]) of 60 µmol/kg and an inhibition in vivo at 43 µmol/kg (Rattus norvegicus [33]) of 83%.
For O=c1[nH]c2ccccc2n1CCCN1CCN(C(c2ccccc2)c2ccccc2)CC1 [OXATOMIDE], the LD50 [24] was greater than 7300 µmol/kg, the inhibition in vivo at 23 µmol/kg (Rattus norvegicus [34]) was 40% and the ID75 (Cavia porcellus [2]) was 0.08 µM/kg. The ED50 (Rattus norvegicus [35]) was 9 µmol/kg.
